Test results taken from ChEMBL document CHEMBL4689842, “EUbOPEN Chemogenomics Library wave 1” (2021).

Test system: U2OS
Test: Multiplex assay against U2OS
Assay type: toxicity, cell-based
Settings: human
Method in brief: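 At seeding, live cells were stained with Hoechst33342, BioTracker Green Microtubule Cytoskeleton Dye, MitoTracker Red and Annexin V Alexa Fluor 680. After compound addition they were imaged on a CQ1 microscope at 37°C and 5% CO2, and CellPathfinder machine-learning gating sorted them into Hoechst high-intensity objects or normal cells, with normal cells further split into healthy, pyknosed or fragmented nuclei and pyknosed cells into mitotic or apoptotic. Tubulin, mitochondrial-mass and membrane-permeability phenotypes are given as per cents of cells with healthy nuclei.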

[1] = 12 h, 1 µM, compound concentration 1 uM, replicate 1
[2] = 12 h, 1 µM, compound concentration 1 uM, replicate 2
[3] = 12 h, 10 µM, compound concentration 10 uM, replicate 1
[4] = 12 h, 10 µM, compound concentration 10 uM, replicate 2
[5] = 24 h, 1 µM, compound concentration 1 uM, replicate 1
[6] = 24 h, 1 µM, compound concentration 1 uM, replicate 2
[7] = 24 h, 10 µM, compound concentration 10 uM, replicate 1
[8] = 24 h, 10 µM, compound concentration 10 uM, replicate 2

Cc1ccc2nc(NCCN)c3ncc(C)n3c2c1.O=C(O)C(F)(F)F.O=C(O)C(F)(F)F
Population Apoptotic (%) [1]: 29% | Population Fragmented Nuclei (%) [1]: 6% | Population Healthy Nuclei (%) [1]: 83% | Population Hoechst High Intensity Objects (%) [1]: 1% | Population Membrane Permeable-Phenotype (%) [1]: 6% | Population Mitochondria Different-Phenotype (%) [1]: 17% | Population Mitotic Cells (%) [1]: 70% | Population Normal (%) [1]: 98% | Population Pyknosed Nuclei (%) [1]: 10% | Population Tubulin-Different-Phenotype (%) [1]: 27% | Total Cell Count [1]: 235 | Population Apoptotic (%) [2]: 4% | Population Fragmented Nuclei (%) [2]: 8% | Population Healthy Nuclei (%) [2]: 75% | Population Hoechst High Intensity Objects (%) [2]: 13% | Population Mitotic Cells (%) [2]: 95% | Population Normal (%) [2]: 86% | Population Pyknosed Nuclei (%) [2]: 16% | Population Tubulin-Different-Phenotype (%) [2]: 17% | Total Cell Count [2]: 151 | Population Apoptotic (%) [3]: 28% | Population Fragmented Nuclei (%) [3]: 17% | Population Healthy Nuclei (%) [3]: 65% | Population Hoechst High Intensity Objects (%) [3]: 8% | Population Membrane Permeable-Phenotype (%) [3]: 17% | Population Mitochondria Different-Phenotype (%) [3]: 11% | Population Mitotic Cells (%) [3]: 71% | Population Normal (%) [3]: 91% | Population Pyknosed Nuclei (%) [3]: 17% | Population Tubulin-Different-Phenotype (%) [3]: 17% | Total Cell Count [3]: 132 | Population Apoptotic (%) [4]: 50% | Population Fragmented Nuclei (%) [4]: 27% | Population Healthy Nuclei (%) [4]: 53% | Population Hoechst High Intensity Objects (%) [4]: 12% | Population Membrane Permeable-Phenotype (%) [4]: 15% | Population Mitochondria Different-Phenotype (%) [4]: 13% | Population Mitotic Cells (%) [4]: 50% | Population Normal (%) [4]: 87% | Population Pyknosed Nuclei (%) [4]: 18% | Population Tubulin-Different-Phenotype (%) [4]: 22% | Total Cell Count [4]: 123 | Population Apoptotic (%) [5]: 33% | Population Fragmented Nuclei (%) [5]: 2% | Population Healthy Nuclei (%) [5]: 93% | Population Hoechst High Intensity Objects (%) [5]: 1% | Population Membrane Permeable-Phenotype (%) [5]: 7% | Population Mitochondria Different-Phenotype (%) [5]: 19% | Population Mitotic Cells (%) [5]: 66% | Population Normal (%) [5]: 98% | Population Pyknosed Nuclei (%) [5]: 3% | Population Tubulin-Different-Phenotype (%) [5]: 31% | Total Cell Count [5]: 309 | Population Apoptotic (%) [6]: 18% | Population Fragmented Nuclei (%) [6]: 6% | Population Healthy Nuclei (%) [6]: 84% | Population Hoechst High Intensity Objects (%) [6]: 8% | Population Mitochondria Different-Phenotype (%) [6]: 32% | Population Mitotic Cells (%) [6]: 81% | Population Normal (%) [6]: 91% | Population Pyknosed Nuclei (%) [6]: 9% | Population Tubulin-Different-Phenotype (%) [6]: 20% | Total Cell Count [6]: 192 | Population Apoptotic (%) [7]: 76% | Population Fragmented Nuclei (%) [7]: 27% | Population Healthy Nuclei (%) [7]: 30% | Population Hoechst High Intensity Objects (%) [7]: 8% | Population Membrane Permeable-Phenotype (%) [7]: 32% | Population Mitochondria Different-Phenotype (%) [7]: 26% | Population Mitotic Cells (%) [7]: 23% | Population Normal (%) [7]: 91% | Population Pyknosed Nuclei (%) [7]: 41% | Population Tubulin-Different-Phenotype (%) [7]: 32% | Total Cell Count [7]: 123 | Population Apoptotic (%) [8]: 61% | Population Fragmented Nuclei (%) [8]: 29% | Population Healthy Nuclei (%) [8]: 36% | Population Hoechst High Intensity Objects (%) [8]: 14% | Population Membrane Permeable-Phenotype (%) [8]: 24% | Population Mitochondria Different-Phenotype (%) [8]: 42% | Population Mitotic Cells (%) [8]: 38% | Population Normal (%) [8]: 85% | Population Pyknosed Nuclei (%) [8]: 34% | Population Tubulin-Different-Phenotype (%) [8]: 30% | Total Cell Count [8]: 106
